Measured values pooled from the literature.
Each line is one published result; the experiments were not run side by side.
Target: Interleukin-1 receptor-associated kinase 1 (IRAK1, Homo sapiens, UniProt P51617)

For Cc1cc(O)c(-c2ccc([C@@H](C)CN(C)C)cc2)c2c1[nH]c(=O)c1sccc12, the inhibition was -2.56% (enzyme activity; inhibitor; 0.1 µM).
For C1=C/COCc2cc(ccc2OCCN2CCCC2)Nc2nccc(n2)-c2cccc(c2)COC/1, the remaining binding was 0% (binding; 0.1 µM).
C=CC(=O)N1CCC([C@@H]2CCNc3c(C(N)=O)c(-c4ccc(Oc5ccccc5)cc4)nn32)CC1 has an inhibition of 0% (enzyme activity; inhibitor; 1 µM).
CCCCC(=O)Nc1ccc(-c2ccc3ncn(CCC)c(=O)c3c2)cn1 has a remaining binding of 75% (binding; competition with immobilised ligand; 0.5 µM).
C#Cc1cc(-c2cc(Nc3nc(N[C@@H](C)c4ccc(F)cn4)ncc3Cl)n[nH]2)ccc1C=O has an inhibition of 10.8% (enzyme activity; inhibitor; 0.2 µM).
With Cc1ccc(NC(=O)c2ccnc(C(F)(F)F)c2)cc1-c1cc(OCCO)nc(N2CCOCC2)c1 the remaining binding was 100% (binding; 1 µM).
For COc1ccc2oc(-c3ccc4nc(N)oc4c3)c/c(=N\c3ccccc3NC(=O)CCN)c2c1, the remaining binding was 102% (binding; 1 µM).
CO[C@@H]1[C@H](N(C)C(=O)c2ccccc2)C[C@H]2O[C@]1(C)n1c3ccccc3c3c4c(c5c6ccccc6n2c5c31)C(=O)NC4 has an inhibition of 19% (enzyme activity; inhibitor; 1 µM).
C[C@H]1CC[C@H](n2c3cnccc3c3cnc(Nc4ccc5c(n4)CCN(C(=O)CO)C5)nc32)CC1 gave a remaining signal of 23% (cell-free assay; 1 µM).
